# Test results published in ChEMBL document CHEMBL1126207, “Base-catalyzed isomerization of retinoic acid. Synthesis and differentiation-inducing activities of 14-alkylated all-trans-, 13-cis-, and 20,14-retro-retinoic acids” (1992).
# Activity calls are given as the source filed them. The calls are words filed in the database; no cut-off is given here.
# Tested on: HL-60
# Assay: Concentration required for 50% inhibition of differentiation-inducing activity against human promyelocytic leukemia cell line HL-60
# Format: functional
# Settings: read-out: ED50 (the source's name)
# In short: (§1)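 HL-60 cells kept in suspension in RPMI1640 with 5% FCS plus penicillin G/streptomycin, 37 °C, 5% CO2. Seeded near 8 × 10^4 cells/mL, compound added from 0.2 mM ethanol stock (final ethanol below 0.5%), 4-day incubation. Differentiation by NBT reduction (20 min, 37 °C, 0.2% NBT with TPA), formazan-positive cells counted on ≥200 cells; ED50 taken from NBT data; retinoic acid run concurrently.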
row,EC50 [nM],SMILES
1,680,CC\C(C(=O)O)=C(C)/C=C/C=C(C)/C=C/C1=C(C)CCCC1(C)C
2,63,CC1=C(/C=C/C(C)=C/C=C/C(C)=C(/C)C(=O)O)C(C)(C)CCC1
3,5.9,CC1=C(/C=C/C(C)=C/C=C/C(C)=C\C(=O)O)C(C)(C)CCC1 [ISOTRETINOIN]
4,55.1,C=C(/C=C/C=C(C)/C=C/C1=C(C)CCCC1(C)C)C(C)C(=O)O (stereo not given)
5,13,CC1=C(/C=C/C(C)=C/C=C/C(C)=C(\C)C(=O)O)C(C)(C)CCC1
6,2.4,CC1=C(/C=C/C(C)=C/C=C/C(C)=C/C(=O)O)C(C)(C)CCC1 [TRETINOIN]
7,52,C=C(/C=C/C=C(C)/C=C/C1=C(C)CCCC1(C)C)CC(=O)O
8,> 1000,C=C(/C=C/C=C(C)/C=C/C1=C(C)CCCC1(C)C)C(C)(C)C(=O)O

# Tested on: HL-60
# Assay: Concentration required for 50% inhibition of differentiation-inducing activity against human promyelocytic leukemia cell line HL-60; IA is inactive
# Format: functional, cell-based
# Settings: not given
# In short: as §1
row,SMILES,ED50
1,CC1=C(/C=C/C(C)=C/C=C/C(C)=C(\C(=O)O)C(C)C)C(C)(C)CCC1,inactive
2,CC1=C(/C=C/C(C)=C/C=C/C(C)=C(/C(=O)O)C(C)C)C(C)(C)CCC1,inactive
